Measurements reported in ChEMBL document CHEMBL3046550, “Design, synthesis, and insecticidal evaluation of new benzoylureas containing amide and sulfonate groups based on the sulfonylurea receptor protein binding site for diflubenzuron and glibenclamide” (2013).

Tests used:
Assay type in all cases: functional
Details in all cases: 96 h
[1] = tested on: Plutella xylostella; experiment: Larvicidal activity against second-instar larvae of Plutella xylostella (diamondback moth) infected in compound-treated cabbage leaves assessed as mortality at 200 mg/l measured after 4 days
Summary of the method: (§1)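 Test solutions at the different concentrations were made by dissolving compounds in DMF and adding distilled water.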

[2] = tested on: Mythimna separata; experiment: Larvicidal activity against fourth instar larvae of Mythimna separata (Oriental armyworm) infected compound-treated corn leaves assessed as mortality at 50 mg/l measured after 4 days
Summary of the method: (§2)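 Petri dishes each infested with 10 fourth-instar larvae; percentage mortality scored 4 days after treatment. Three replicates per treatment, with the reported value the mean of the three.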

[3] = tested on: Mythimna separata; experiment: Larvicidal activity against fourth instar larvae of Mythimna separata (Oriental armyworm) infected compound-treated corn leaves assessed as mortality at 100 mg/l measured after 4 days; summary of the method: as §2
[4] = tested on: Mythimna separata; experiment: Larvicidal activity against fourth instar larvae ofMythimna separata (Oriental armyworm) infected compound-treated corn leaves assessed as mortality at 200 mg/l measured after 4 days; summary of the method: as §2
[5] = tested on: Plutella xylostella; experiment: Larvicidal activity against second-instar larvae of Plutella xylostella (diamondback moth) infected in compound-treated cabbage leaves assessed as mortality at 20 mg/l measured after 4 days; summary of the method: as §1
[6] = tested on: Mythimna separata; experiment: Larvicidal activity against fourth instar larvae of Mythimna separata (Oriental armyworm) infected compound-treated corn leaves assessed as mortality at 10 mg/l measured after 4 days; summary of the method: as §2
[7] = tested on: Plutella xylostella; experiment: Larvicidal activity against second-instar larvae of Plutella xylostella (diamondback moth) infected in compound-treated cabbage leaves assessed as mortality at 2 mg/l measured after 4 days; summary of the method: as §1
[8] = tested on: Plutella xylostella; experiment: Larvicidal activity against second-instar larvae of Plutella xylostella (diamondback moth) infected in compound-treated cabbage leaves assessed as mortality at 5 mg/l measured after 4 days; summary of the method: as §1
[9] = tested on: Mythimna separata; experiment: Larvicidal activity against fourth instar larvae of Mythimna separata (Oriental armyworm) infected compound-treated corn leaves assessed as mortality at 5 mg/l measured after 4 days; summary of the method: as §2
[10] = tested on: Mythimna separata; experiment: Larvicidal activity against fourth instar larvae of Mythimna separata (Oriental armyworm) infected compound-treated corn leaves assessed as mortality at 20 mg/l measured after 4 days; summary of the method: as §2
[11] = tested on: Mythimna separata; experiment: Larvicidal activity against fourth instar larvae of Mythimna separata (Oriental armyworm) infected compound-treated corn leaves assessed as mortality at 1 mg/l measured after 4 days; summary of the method: as §2
[12] = tested on: Mythimna separata; experiment: Larvicidal activity against fourth instar larvae of Mythimna separata (Oriental armyworm) infected compound-treated corn leaves assessed as mortality at 2.5 mg/l measured after 4 days; summary of the method: as §2

Row | Structure (SMILES) | mortality at 200 µg/mL [1] [%] | mortality at 50 µg/mL [2] [%] | mortality at 100 µg/mL [3] [%] | mortality at 200 µg/mL [4] [%] | further results
1 | O=C(NC(=O)c1c(F)cccc1F)Nc1ccc(S(=O)(=O)OCCF)cc1 | 20 | 0 | 100 | 100 | 
2 | O=C(NC(=O)c1c(F)cccc1F)Nc1ccc(S(=O)(=O)OCCCl)cc1 | 30 | 40 | 100 | 100 | 
3 | O=C(NC(=O)c1c(F)cccc1F)Nc1ccc(S(=O)(=O)OC(C(F)(F)F)C(F)(F)F)cc1 | 60 |  |  | 0 | mortality at 20 µg/mL [5]: 20%
4 | O=C(NC(=O)c1c(F)cccc1F)Nc1ccc(S(=O)(=O)OCCCCCl)cc1 | 20 | 20 | 100 | 100 | 
5 | CCCCCOS(=O)(=O)c1ccc(NC(=O)NC(=O)c2c(F)cccc2F)cc1 | 30 | 60 | 100 | 100 | mortality at 10 µg/mL [6]: 95%
6 | CC(C)(C)NC(=O)c1ccc(NC(=O)NC(=O)c2c(F)cccc2F)cc1 | 0 | 50 | 100 | 100 | 
7 | CC(C)N(C(=O)c1ccc(NC(=O)NC(=O)c2c(F)cccc2F)cc1)C(C)C |  |  |  | 0 | mortality at 20 µg/mL [5]: 100%
8 | CN(C(=O)c1ccc(NC(=O)NC(=O)c2c(F)cccc2F)cc1)c1ccc(Cl)cc1 | 0 |  |  | 0 | 
9 | O=C(NC(=O)c1c(F)cccc1F)Nc1ccc(C(=O)Nc2ccc(Cl)cc2)cc1 | 0 |  |  | 0 | 
10 | CCCCNC(=O)c1ccc(NC(=O)NC(=O)c2c(F)cccc2F)cc1 | 0 |  |  | 0 | 
11 | O=C(NC(=O)c1c(F)cccc1F)Nc1ccc(C(=O)N2CCOCC2)cc1 | 0 |  |  | 0 | 
12 | CC(C)(C)c1ccc(CNC(=O)c2ccc(NC(=O)NC(=O)c3c(F)cccc3F)cc2)cc1 | 0 |  |  | 0 | 
13 | O=C(NC(=O)c1c(F)cccc1F)Nc1ccc(S(=O)(=O)Oc2ccc(Cl)cc2)cc1 | 0 |  |  | 0 | 
14 | CC1CCC(C(C)C)C(OS(=O)(=O)c2ccc(NC(=O)NC(=O)c3c(F)cccc3F)cc2)C1 (stereo not drawn) | 0 |  |  | 0 | 
15 | O=C(NC(=O)c1c(F)cccc1F)Nc1ccc(S(=O)(=O)OCC(F)(F)F)cc1 | 100 | 100 | 100 | 100 | mortality at 2 µg/mL [7]: 40%; mortality at 5 µg/mL [8]: 90%; mortality at 20 µg/mL [5]: 100%; mortality at 5 µg/mL [9]: 60%; mortality at 10 µg/mL [6]: 100%; mortality at 20 µg/mL [10]: 100%
16 | O=C(NC(=O)c1c(F)cccc1F)Nc1ccc(CO/N=C(/c2ccc(Cl)cc2)C2CC2)cc1 [FLUCYCLOXURON] |  |  |  |  | mortality at 1 µg/mL [11]: 10%; mortality at 2.5 µg/mL [12]: 50%; mortality at 5 µg/mL [9]: 90%
